Converted amounts (≈) assume the structure as drawn.
What was measured:
[1] = biological target: T1, Poly [ADP-ribose] polymerase tankyrase-2 (Homo sapiens) (UniProt Q9H2K2); test: Binding affinity to TNKS2 PARP domain (947 to 1162) (unknown origin) expressed in Escherichia coli BL21(DE3) assessed as thermal stabilization at 125 uM by differential scanning flourimetric analysis
T1 sequence (whole entry): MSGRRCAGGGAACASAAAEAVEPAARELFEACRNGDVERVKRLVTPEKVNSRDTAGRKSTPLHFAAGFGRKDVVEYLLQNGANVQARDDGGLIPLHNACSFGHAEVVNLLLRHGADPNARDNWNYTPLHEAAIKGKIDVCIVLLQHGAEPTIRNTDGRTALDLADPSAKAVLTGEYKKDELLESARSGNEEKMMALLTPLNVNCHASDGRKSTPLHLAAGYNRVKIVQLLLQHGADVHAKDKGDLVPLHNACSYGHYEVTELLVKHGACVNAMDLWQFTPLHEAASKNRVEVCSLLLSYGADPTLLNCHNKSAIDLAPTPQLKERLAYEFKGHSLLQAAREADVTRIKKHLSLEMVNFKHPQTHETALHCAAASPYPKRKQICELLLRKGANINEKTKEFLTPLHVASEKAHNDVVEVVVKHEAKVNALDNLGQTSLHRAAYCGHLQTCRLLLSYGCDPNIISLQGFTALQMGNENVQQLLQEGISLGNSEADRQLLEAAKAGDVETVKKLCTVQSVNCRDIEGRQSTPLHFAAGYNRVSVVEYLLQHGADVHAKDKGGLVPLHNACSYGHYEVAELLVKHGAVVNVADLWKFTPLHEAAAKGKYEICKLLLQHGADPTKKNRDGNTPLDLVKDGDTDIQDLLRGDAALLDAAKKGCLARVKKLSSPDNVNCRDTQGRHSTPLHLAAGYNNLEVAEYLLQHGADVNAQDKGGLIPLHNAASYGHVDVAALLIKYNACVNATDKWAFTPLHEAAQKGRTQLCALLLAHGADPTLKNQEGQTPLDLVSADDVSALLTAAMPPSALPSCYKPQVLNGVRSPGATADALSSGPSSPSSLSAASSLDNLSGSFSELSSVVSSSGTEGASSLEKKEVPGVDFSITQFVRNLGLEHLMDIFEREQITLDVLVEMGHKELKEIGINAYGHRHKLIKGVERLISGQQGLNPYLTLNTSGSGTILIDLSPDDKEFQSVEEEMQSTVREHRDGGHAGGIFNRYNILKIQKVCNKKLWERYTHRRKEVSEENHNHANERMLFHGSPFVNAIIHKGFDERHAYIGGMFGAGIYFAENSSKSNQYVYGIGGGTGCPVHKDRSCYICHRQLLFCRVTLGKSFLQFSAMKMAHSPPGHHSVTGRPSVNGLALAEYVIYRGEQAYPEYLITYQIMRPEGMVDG
In short: (§1)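 DSF dose−response. TNKS2 at 0.2 mg/mL with SYPRO Orange (5×). Compounds were serially diluted in 100% DMSO at 50× the assay concentration. Chymotrypsin (1/100 TNKS2 mass equivalents) was added to the protein–dye mix just before the run. Scanned 25−80 °C at about 2 °C/min, ex 490/em 575 nm, and Tm shift was taken against the DMSO control.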

[2] = biological target: T2, Poly [ADP-ribose] polymerase tankyrase-2 (Homo sapiens, UniProt Q9H2K2); test: Inhibition of auto-PARsylation of GST-tagged TNKS2 PARP domain (947 to 1162) (unknown origin) expressed in Escherichia coli BL21(DE3) after 2 hrs by LC/MS analysis
T2 sequence (Q9H2K2 whole entry): T1 sequence (whole entry)

[3] = Thermodynamic solubility of the compound in pION buffer at 500 uM after 18 hrs at pH 4.0 by UV-spectrophotometric analysis; type: physicochemical; conditions: read-out: Therm_solubility
In short: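 A 50 mM DMSO stock was diluted into pH 4.0 pION buffer (final 500 μM test compound) and incubated sealed for 18 h. Samples were vacuum filtered, discarding the first filtrate used to wet the filter. Filtrate was mixed 1:1 with 1-propanol for UV read-out.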

[4] = biological target: T2, Poly [ADP-ribose] polymerase tankyrase-2; test: Binding affinity to 6His-tagged TNKS2 PARP domain (947 to 1162) (unknown origin) expressed in Escherichia coli BL21(DE3) by surface plasmon resonance analysis
In short: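 SPR on a Biacore instrument. Running buffer: 20 mM PBS pH 7.4, 0.05% Tween20, 2% DMSO. His-tagged TNKS2 (20 μg/mL in 20 mM PBS pH 7.4) was capture-coupled at 10 μL/min onto a Ni²⁺/NHS doubly preactivated NTA chip, to a target of 5000 RU.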

[5] = biological target: T1, Poly [ADP-ribose] polymerase tankyrase-2 (Homo sapiens); test: Binding affinity to TNKS2 PARP domain (947 to 1162) (unknown origin) expressed in Escherichia coli BL21(DE3) assessed as thermal stabilization at 1 mM by differential scanning flourimetric analysis
In short: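 Fragment screen by DSF. TNKS2 at 0.2 mg/mL with SYPRO Orange (5×). Compound added from 50 mM DMSO stocks, giving final 1 mM and 2% DMSO; DMSO controls on each plate. Scanned 25−80 °C at about 2 °C/min, fluorescence ex 490/em 575 nm. Curves inspected visually; Tm fitted to sigmoidal transitions.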

[6] = biological target: Protein mono-ADP-ribosyltransferase PARP6 (Homo sapiens, UniProt Q2NL67); test: Inhibition of PARP6 (unknown origin)
[7] = biological target: T1, Poly [ADP-ribose] polymerase tankyrase-2 (Homo sapiens); test: Binding affinity to TNKS2 PARP domain (947 to 1162) (unknown origin) expressed in Escherichia coli BL21(DE3) assessed as thermal stabilization by differential scanning flourimetric analysis; in short: as §1
[8] = biological target: T3, Protein mono-ADP-ribosyltransferase PARP11 (Homo sapiens) (UniProt Q9NR21); test: Inhibition of PARP11 (unknown origin) at 10 uM relative to control
T3 sequence (whole entry): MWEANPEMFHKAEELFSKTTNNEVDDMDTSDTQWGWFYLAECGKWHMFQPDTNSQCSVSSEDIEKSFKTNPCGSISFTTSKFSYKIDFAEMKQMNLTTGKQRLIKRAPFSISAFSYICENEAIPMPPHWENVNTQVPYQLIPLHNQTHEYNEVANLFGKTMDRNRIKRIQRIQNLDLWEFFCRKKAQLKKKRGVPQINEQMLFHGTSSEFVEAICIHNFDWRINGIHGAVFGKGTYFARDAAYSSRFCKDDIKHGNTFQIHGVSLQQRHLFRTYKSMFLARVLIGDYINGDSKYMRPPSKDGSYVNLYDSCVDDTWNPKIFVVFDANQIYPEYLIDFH

[9] = biological target: T4, Protein mono-ADP-ribosyltransferase TIPARP (Homo sapiens) (UniProt Q7Z3E1); test: Inhibition of PARP7 (unknown origin) at 10 uM relative to control
T4 sequence (whole entry): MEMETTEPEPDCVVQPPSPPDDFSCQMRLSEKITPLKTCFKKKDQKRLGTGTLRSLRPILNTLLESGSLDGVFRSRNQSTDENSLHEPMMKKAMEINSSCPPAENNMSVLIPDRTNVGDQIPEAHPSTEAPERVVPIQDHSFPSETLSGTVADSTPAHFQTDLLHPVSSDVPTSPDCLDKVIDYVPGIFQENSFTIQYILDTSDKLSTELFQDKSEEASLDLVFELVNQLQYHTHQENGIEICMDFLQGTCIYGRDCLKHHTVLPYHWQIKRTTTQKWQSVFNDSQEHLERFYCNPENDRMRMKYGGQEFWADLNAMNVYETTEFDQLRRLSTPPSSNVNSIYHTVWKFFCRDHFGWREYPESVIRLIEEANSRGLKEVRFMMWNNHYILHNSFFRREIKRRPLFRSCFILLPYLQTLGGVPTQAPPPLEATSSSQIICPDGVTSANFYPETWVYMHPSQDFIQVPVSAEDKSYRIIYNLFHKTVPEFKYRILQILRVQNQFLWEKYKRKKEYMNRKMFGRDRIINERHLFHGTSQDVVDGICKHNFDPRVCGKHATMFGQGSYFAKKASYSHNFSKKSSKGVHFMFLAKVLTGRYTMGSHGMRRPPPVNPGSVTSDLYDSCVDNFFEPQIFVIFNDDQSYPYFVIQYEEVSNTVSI

Protein mono-ADP-ribosyltransferase PARP6, sequence (Q2NL67 whole entry, the tested form may be a part): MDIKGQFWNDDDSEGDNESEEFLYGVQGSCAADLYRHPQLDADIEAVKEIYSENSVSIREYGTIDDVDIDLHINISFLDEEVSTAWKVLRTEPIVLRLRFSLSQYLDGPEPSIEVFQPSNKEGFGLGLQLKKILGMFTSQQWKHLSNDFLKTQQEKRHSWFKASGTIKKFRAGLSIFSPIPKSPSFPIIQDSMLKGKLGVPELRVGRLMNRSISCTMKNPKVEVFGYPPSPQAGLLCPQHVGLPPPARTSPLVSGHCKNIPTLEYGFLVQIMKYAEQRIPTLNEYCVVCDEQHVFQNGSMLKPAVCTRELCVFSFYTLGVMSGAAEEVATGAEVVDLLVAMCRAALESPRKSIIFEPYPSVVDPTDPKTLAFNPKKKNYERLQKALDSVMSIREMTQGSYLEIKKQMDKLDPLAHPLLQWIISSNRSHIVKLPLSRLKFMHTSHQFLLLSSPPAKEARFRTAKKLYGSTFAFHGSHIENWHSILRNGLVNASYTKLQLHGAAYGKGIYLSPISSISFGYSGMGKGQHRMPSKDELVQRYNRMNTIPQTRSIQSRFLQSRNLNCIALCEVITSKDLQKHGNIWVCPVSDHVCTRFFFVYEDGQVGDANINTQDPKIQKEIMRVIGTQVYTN

ΔTm [1]	IC50 [2]	Kd [4]	Compound	further results
4.4 °C	150 nM	–	Cc1cc(=O)[nH]c2cc(-c3cccc(F)c3)ccc12	–
7.4 °C	21 nM	–	Cc1cc(=O)[nH]c2cc(-c3ccc(C(=O)O)cc3Cl)ccc12	solubility thermodynamic at 18 h, 500 µM [3]: 4.3 µg/mL (≈ 13.7 µM)
10.1 °C	9 nM	16 nM	COCCNC(=O)c1ccc(-c2ccc3c(C)cc(=O)[nH]c3c2)c(Cl)c1	–
–	> 20000 nM	–	Oc1ccc2ccccc2n1	–
9.9 °C	22 nM	18 nM	Cc1cc(=O)[nH]c2cc(-c3ccc(C(=O)NCCN4CCOCC4)cc3Cl)ccc12	solubility thermodynamic at 18 h, 500 µM [3]: 42.6 µg/mL (≈ 100 µM)
3.1 °C	310 nM	–	Cc1cc(=O)[nH]c2cc(-c3ccc(F)cc3)ccc12	–
–	12000 nM	–	Cc1cc(=O)[nH]c2ccccc12	ΔTm [5]: 1.1 °C
0.6 °C	> 20000 nM	–	Cc1cc(=O)[nH]c2ccc(-c3ccccc3)cc12	–
–	–	–	Oc1nc(-c2ccc(C(F)(F)F)cc2)nc2c1CSCC2	IC50 [6]: > 10000 nM
1.5 °C	1370 nM	–	COc1ccccc1-c1ccc2c(C)cc(=O)[nH]c2c1	–
6.3 °C	9 nM	57 nM	Cc1cc(=O)[nH]c2cc(-c3ccccc3Cl)ccc12	solubility thermodynamic at 18 h, 500 µM [3]: < 0.1 µg/mL
–	–	–	O=c1[nH]nc(Cl)c2ccccc12	Activity [7]: Dose-dependent effect; ΔTm [5]: 1.3 °C
3.2 °C	180 nM	900 nM	Cc1cc(=O)[nH]c2cc(-c3ccccc3)ccc12	solubility thermodynamic at 18 h, 500 µM [3]: 0.65 µg/mL (≈ 2.76 µM)
–	–	–	O=C(c1cc(Cc2n[nH]c(=O)c3ccccc23)ccc1F)N1CCN(C(=O)C2CC2)CC1	inhibition [8]: 72%; inhibition [9]: 84%
9.4 °C	39 nM	39 nM	Cc1cc(=O)[nH]c2cc(-c3ccc(N)cc3Cl)ccc12	–

From ChEMBL document CHEMBL2380224, “Fragment-based ligand design of novel potent inhibitors of tankyrases” (J Med Chem, 2013)
